IC50 and Inhibition data for 44 compounds are collected here from ChEMBL document CHEMBL1125266, “Tyrphostins. 2. Heterocyclic and alpha-substituted benzylidenemalononitrile tyrphostins as potent inhibitors of EGF receptor and ErbB2/neu tyrosine kinases” (J Med Chem, 1991).

In experiment [1] the target is T1, Epidermal growth factor receptor (Homo sapiens, UniProt P00533). Nature of the experiment: Inhibition of polyGAT phosphorylation.
Experiment [2] deals with T1, Epidermal growth factor receptor. The experiment in a line: In vitro inhibition of HER1 autophosphorylation.
Experiment [3] addresses Receptor tyrosine-protein kinase erbB-2 (Homo sapiens, UniProt P04626). Nature of the experiment: In vitro inhibition of ERBB2 receptor kinase autophosphorylation.
For experiment [4], the system named is NIH3T3. Nature of the experiment: (§1) Inhibition of HER14 serum dependent cell proliferation without EGF. Type of experiment: functional, Mus musculus. The procedure, abridged:
(§2)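 Serum-starved HER14 cells (NIH3T3 stably overexpressing EGF receptor) were given inhibitor at least 6-8 h before serum stimulation, with no EGF added. Inhibitor-containing medium was replaced every 24 h. Three parallel wells were used per concentration, and the IC50 for inhibition of serum-supported growth was determined.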

Experiment [5] has as its system NIH3T3. Described as §1. The conditions noted are these: Mus musculus.
Experiment [6] concerns NIH3T3. The experiment in a line: Inhibition of HER14 (human EGFR overexpressing NIH3T3) cell growth in the absence of EGF. Type of experiment: functional, Mus musculus. In a few lines:
as §2

Experiment [7] concerns the target T1, Epidermal growth factor receptor. Nature of the experiment: Inhibition of epidermal growth factor receptor autophosphorylation.
In experiment [8] the test system is NIH3T3. The description is as §1. The class given is functional, cell-based. The conditions noted are these: Mus musculus. In a few lines: as §2

Chain of Receptor tyrosine-protein kinase erbB-2 (P04626 whole entry): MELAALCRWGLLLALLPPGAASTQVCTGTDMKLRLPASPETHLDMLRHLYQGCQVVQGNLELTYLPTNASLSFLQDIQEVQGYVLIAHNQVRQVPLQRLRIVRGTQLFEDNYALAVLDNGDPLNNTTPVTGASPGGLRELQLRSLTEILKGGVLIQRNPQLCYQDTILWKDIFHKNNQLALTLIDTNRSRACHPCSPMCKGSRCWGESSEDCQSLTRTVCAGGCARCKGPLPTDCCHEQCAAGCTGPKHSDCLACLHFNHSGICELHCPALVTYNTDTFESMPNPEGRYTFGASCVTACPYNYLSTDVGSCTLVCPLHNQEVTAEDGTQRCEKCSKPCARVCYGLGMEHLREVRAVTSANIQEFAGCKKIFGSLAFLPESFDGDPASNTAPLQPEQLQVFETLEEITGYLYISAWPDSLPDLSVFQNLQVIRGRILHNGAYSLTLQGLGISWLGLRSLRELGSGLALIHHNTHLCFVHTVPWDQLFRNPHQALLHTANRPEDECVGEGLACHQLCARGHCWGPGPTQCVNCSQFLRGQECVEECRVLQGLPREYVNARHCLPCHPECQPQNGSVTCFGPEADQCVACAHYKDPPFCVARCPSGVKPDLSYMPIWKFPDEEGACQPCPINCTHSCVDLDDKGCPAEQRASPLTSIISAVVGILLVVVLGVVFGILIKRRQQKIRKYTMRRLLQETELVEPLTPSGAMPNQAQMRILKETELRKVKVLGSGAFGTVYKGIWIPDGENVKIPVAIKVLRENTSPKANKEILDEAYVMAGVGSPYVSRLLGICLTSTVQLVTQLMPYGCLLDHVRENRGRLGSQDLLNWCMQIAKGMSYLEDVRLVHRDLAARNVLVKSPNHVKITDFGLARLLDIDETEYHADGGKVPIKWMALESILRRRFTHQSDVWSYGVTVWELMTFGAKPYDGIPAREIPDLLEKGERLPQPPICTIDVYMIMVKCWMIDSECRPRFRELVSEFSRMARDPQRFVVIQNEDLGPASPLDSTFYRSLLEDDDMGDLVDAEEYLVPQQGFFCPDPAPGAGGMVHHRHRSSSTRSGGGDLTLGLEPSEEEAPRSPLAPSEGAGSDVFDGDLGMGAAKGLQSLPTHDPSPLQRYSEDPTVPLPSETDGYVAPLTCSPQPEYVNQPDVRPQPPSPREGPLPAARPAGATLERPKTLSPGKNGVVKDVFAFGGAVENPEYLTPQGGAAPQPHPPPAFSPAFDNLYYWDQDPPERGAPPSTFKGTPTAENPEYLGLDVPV
T1 sequence (P00533 whole entry): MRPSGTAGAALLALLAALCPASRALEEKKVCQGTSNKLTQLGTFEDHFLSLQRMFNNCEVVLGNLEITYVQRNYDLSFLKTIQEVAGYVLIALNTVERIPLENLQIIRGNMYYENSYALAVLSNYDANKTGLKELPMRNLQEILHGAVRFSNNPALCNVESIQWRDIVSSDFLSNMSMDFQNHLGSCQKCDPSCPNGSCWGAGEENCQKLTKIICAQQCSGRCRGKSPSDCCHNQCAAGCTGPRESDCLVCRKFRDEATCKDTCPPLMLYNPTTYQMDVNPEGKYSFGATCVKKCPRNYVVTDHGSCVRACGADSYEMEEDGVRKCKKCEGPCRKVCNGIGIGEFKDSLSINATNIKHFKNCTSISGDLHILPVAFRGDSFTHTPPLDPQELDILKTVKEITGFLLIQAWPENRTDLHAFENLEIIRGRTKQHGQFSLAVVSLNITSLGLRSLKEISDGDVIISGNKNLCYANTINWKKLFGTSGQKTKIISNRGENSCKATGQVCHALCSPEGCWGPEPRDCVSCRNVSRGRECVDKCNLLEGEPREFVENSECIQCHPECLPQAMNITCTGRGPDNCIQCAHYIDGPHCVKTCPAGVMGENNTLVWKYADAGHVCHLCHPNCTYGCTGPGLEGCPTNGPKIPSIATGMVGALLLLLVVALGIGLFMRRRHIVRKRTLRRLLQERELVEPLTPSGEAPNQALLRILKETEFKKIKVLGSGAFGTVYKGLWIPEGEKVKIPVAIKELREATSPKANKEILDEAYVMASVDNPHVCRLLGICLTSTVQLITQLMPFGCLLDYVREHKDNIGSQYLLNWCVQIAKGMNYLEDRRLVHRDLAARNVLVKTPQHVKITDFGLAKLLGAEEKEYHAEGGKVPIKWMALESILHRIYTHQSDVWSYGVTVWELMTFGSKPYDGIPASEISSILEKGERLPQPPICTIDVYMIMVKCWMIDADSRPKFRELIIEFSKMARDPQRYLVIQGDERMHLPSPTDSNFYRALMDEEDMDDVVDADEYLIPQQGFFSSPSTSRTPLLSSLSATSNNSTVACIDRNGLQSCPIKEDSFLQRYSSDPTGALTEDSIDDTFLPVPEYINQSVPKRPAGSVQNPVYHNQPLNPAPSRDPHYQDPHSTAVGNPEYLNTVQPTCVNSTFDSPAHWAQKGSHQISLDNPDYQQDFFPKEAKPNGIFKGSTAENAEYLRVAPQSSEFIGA

In turn, `N#CC(C#N)=C1C(=O)Nc2ccc([N+](=O)[O-])cc21` returned an IC50 in experiment [1] of 40 µM. This counts as double-digit micromolar.

As for `N#C/C(=C\c1ccc(O)c(O)c1)C(=O)N1CCCCC1`, in experiment [1], the IC50 was more than 1000 µM.

`N#C/C(=C\c1ccc(O)c(O)c1)C(=O)N1CCN(c2ccccc2)CC1`: the IC50 in experiment [2] came out at 55 µM; in experiment [1], 4.3 µM; in experiment [3], 49 µM.

`N#CC(C#N)=Cc1ccc2c(c1)CCN2Cc1ccccc1` gave an IC50 in experiment [1] of more than 2500 µM.

`N#CC(C#N)=C1CCCc2c(O)cccc21` yielded an IC50 in experiment [1] of 1200 µM.

As for `N#CC(C#N)=C1CCc2cc(O)c(O)cc21`, the Inhibition in experiment [4] is reported as more than 150%. Further, the midpoint of inhibition in experiment [1], the IC50, lay at 0.5 µM.

For `N#C/C(=C\c1ccc(O)c(O)c1)C(=O)NCCc1ccccc1`, the IC50 was less than 0.625 µM in experiment [2], 0.93 µM in experiment [1] and 23 µM in experiment [3].

In experiment [5], `N#CC(C#N)=Cc1ccc2[nH]ccc2c1` came in with an IC50 of 12 µM. This counts as double-digit micromolar.

In experiment [1], `C[S+]([O-])c1ccc(C=C(C#N)C#N)cc1` (centres undefined) registered an IC50 of 1800 µM.

Turning to `N#C/C(=C\c1ccc(O)c(O)c1)C(N)=O`, the IC50 in experiment [2] stood at 4.5 µM; in experiment [3], 6.4 µM; in experiment [6], 60 µM.

Regarding `N#CC(C#N)=Cc1ccco1`, the IC50 in experiment [1] was more than 1250 µM.

`N#C/C(=C\c1ccc(O)c(O)c1)C(=O)NC1CCCCC1`: the IC50 in experiment [2] is 5.9 µM; in experiment [1], 1.6 µM; in experiment [3], 17 µM; in experiment [6], 50 µM.

On to `N#C/C(=C\c1ccc(O)c(O)c1)C(=O)NCCCCc1ccccc1`, for which the IC50 in experiment [2] is 5 µM; in experiment [1] it was 1.1 µM; in experiment [3], more than 500 µM; in experiment [6], 10 µM.

On to `N#C/C(=C\c1ccc(O)c(O)c1)C(=O)NCCCc1ccccc1`, for which the IC50 in experiment [2] came to 0.7 µM; in experiment [1] it was 0.7 µM; in experiment [3] it was 35 µM; in experiment [6], 25 µM.

Regarding `Cc1ccc(C(=O)/C(C#N)=C/c2ccc(O)c(O)c2)cc1`, the IC50 in experiment [2] was determined as 15 µM; in experiment [1] it was 0.88 µM; in experiment [3], 10 µM; in experiment [6], 100 µM.

Consider `N#C/C(=C\c1ccc(O)c(O)c1)C(=O)c1ccc(F)cc1`, for which the half-maximal inhibitory concentration (IC50) in experiment [7] is 5.1 µM; in experiment [4] it was 80 µM; in experiment [1], 0.56 µM; in experiment [3], 13.6 µM.

Turning to `Cc1cccc(C)c1NC(=O)/C(C#N)=C/c1ccc(O)c(O)c1`, the IC50 in experiment [2] is 10.3 µM; in experiment [1], 5.1 µM; in experiment [3], 34 µM; in experiment [6] it was more than 20 µM.

In experiment [1], `N#CC(C#N)=C1C(=O)Nc2ccc(O)cc21` registered an IC50 of 12.5 µM.

In the case of `Cc1cc(C)c(C(=O)/C(C#N)=C/c2ccc(O)c(O)c2)c(C)c1`, the IC50 was 24 µM in experiment [2], 10.7 µM in experiment [1] and 50 µM in experiment [3].

For the compound `N#C/C(=C\c1ccc(O)c(O)c1)C(=O)c1cccs1`, the IC50 in experiment [2] is 31 µM; in experiment [1], 3.1 µM; in experiment [3], 35 µM.

In the case of `N#C/C(=C\c1ccc(O)c(O)c1)C(=O)c1ccccc1`, the IC50 is 14 µM in experiment [2], 1.3 µM in experiment [1], 18 µM in experiment [3] and 120 µM in experiment [6].

`CN1C(=O)C(=C(C#N)C#N)c2cc(O)ccc21`: inhibition in experiment [1] was half-maximal at 26 µM (IC50).

For `N#C/C(=C\c1ccc(O)c(O)c1)C(=O)Nc1ccccc1Cl`, the IC50 in experiment [2] was 2.1 µM; in experiment [1], 1.1 µM; in experiment [3] it was 57 µM; in experiment [6] it was 12 µM.

In experiment [1], `N#CC(C#N)=Cc1cccnc1` gave an IC50 of 225 µM.

For the compound `CCOC(=O)C(Cc1ccccc1)NC(=O)/C(C#N)=C/c1ccc(O)c(O)c1` (centres undefined), the IC50 was 49 µM in experiment [2], 1.53 µM in experiment [1] and more than 333 µM in experiment [3].

Take `N#C/C(=C\c1ccc(O)c(O)c1)C(=O)c1ccc(O)c(O)c1`: the IC50 was 5 µM in experiment [2], more than 50 µM in experiment [4], 0.37 µM in experiment [1] and 18 µM in experiment [3].

`COc1ccc(CCNC(=O)/C(C#N)=C/c2ccc(O)c(O)c2)cc1OC` yielded an IC50 in experiment [1] of 1.7 µM.

`N#C/C(=C\c1ccc(O)c(O)c1)C(=O)N1CCc2ccccc21`: the IC50 in experiment [2] was found to be 12 µM; in experiment [1] it was 2.1 µM; in experiment [3], 4.9 µM; in experiment [6] it was 100 µM.

With `N#C/C(=C\c1ccc(O)c(O)c1)C(=O)NCc1ccccc1`, the values for the IC50 in experiment [3] and in experiment [6] were 13.5 µM and 25 µM, respectively.

In experiment [1], `N#CC(C#N)=Cc1ccc(S(=O)(=O)O)o1` returned a 50% inhibitory concentration (IC50) of more than 250 µM.

On to `N#C/C(=C\c1ccc(O)c(O)c1)C(=O)Nc1ccccc1`, for which the IC50 is 42 µM in experiment [3] and more than 50 µM in experiment [6].

For the compound `N#C/C(=C\c1ccc(O)c(O)c1)C(=O)c1ccc([N+](=O)[O-])cc1`, the IC50 is 11 µM in experiment [2], 2.3 µM in experiment [1], 3 µM in experiment [3] and <<20 uM in experiment [6].

`COc1cc2c(cc1O)NC(=O)C2=C(C#N)C#N` came in with an IC50 in experiment [1] of 60 µM.

Turning to `COc1ccc(C=C(C#N)C#N)cc1F`, half-maximal inhibition in experiment [1] (IC50) required 800 µM.

In the case of `COc1ccc(NC(=O)/C(C#N)=C/c2ccc(O)c(O)c2)c(OC)c1`, in experiment [3], the IC50 was more than 166 µM.

Turning to `N#CC(C#N)=C1CCc2c1ccc(O)c2O`, the half-inhibitory concentration (IC50) in experiment [1] was 7 µM.

In turn, `N#CC(C#N)=C1C(=O)Nc2cc(O)c(O)cc21` came in with an IC50 in experiment [1] of 2.5 µM.

`CSc1ccc(C=C(C#N)C#N)cc1` had an IC50 in experiment [1] of more than 625 µM.

In turn, `CC(=O)Nc1ccc(C=C(C#N)C#N)cc1` came in with a half-inhibitory concentration (IC50) in experiment [1] of more than 325 µM.

In the case of `N#CC(C#N)=Cc1ccc(C#N)cc1`, half-maximal inhibition in experiment [1] (IC50) required 1400 µM.

Regarding `N#C/C(=C\c1ccc(O)c(O)c1)C(=O)c1ccccc1Cl`, the figures for the 50% inhibitory concentration (IC50) in experiment [2], in experiment [1] and in experiment [3] were 6.6 µM, 1.54 µM and 12 µM, respectively.

In the case of `N#CC(C#N)=C(N)/C(C#N)=C/c1ccc2[nH]ccc2c1`, the values for the IC50 in experiment [8], in experiment [4] and in experiment [1] were 7 µM, >>100 uM and 820 µM, respectively.

Take `CC(NC(=O)/C(C#N)=C/c1ccc(O)c(O)c1)c1ccccc1` (stereo in doubt; 44): the IC50 in experiment [2] worked out at 2.5 µM; in experiment [1], 0.4 µM; in experiment [3], 37 µM; in experiment [6], 10 µM.

Consider `CC(NC(=O)/C(C#N)=C/c1ccc(O)c(O)c1)c1ccccc1` (stereo in doubt; 50), for which the IC50 in experiment [1] stood at 0.86 µM.
